From ChEMBL document CHEMBL4673214, “Synthesis and antibacterial bioactivities of cationic deacetyl linezolid amphiphiles” (Eur J Med Chem, 2018)
≈ marks a conversion by molar mass, not a printed value. Calls of active or inactive are those of the source. The rule behind the calls is not given here.

Assays:
Klebsiella pneumoniae [1] = assay: Antibacterial activity against carbapenem-resistant Klebsiella pneumoniae clinical isolate 5 assessed as reduction in bacterial growth incubated for 16 to 20 hrs by CLSI-based broth microdilution method; type: functional; settings: time 16-20 hrs
Procedure, shortened: (§1)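 Clinical isolates tested by broth microdilution in cation-adjusted Mueller-Hinton broth. Cultures grown 4-6 h (~10^8 CFU/mL) were diluted to ~10^6 CFU/mL and mixed 1:1 with compound serial dilutions made from 256 down to 0.5 µg/mL (pre-mixing). Plates held at 37 °C for 16-20 h, then read for growth. Each concentration run in duplicate, whole experiment at least twice.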

Enterobacteriaceae [2] = assay: Antibacterial activity against NDM1 producing carbapenem-resistant Enterobacteriaceae clinical isolate 5 assessed as reduction in bacterial growth incubated for 16 to 20 hrs by CLSI-based broth microdilution method; type: functional; settings: time 16-20 hrs; procedure, shortened: as §1
Enterobacteriaceae [3] = assay: Antibacterial activity against NDM1 producing carbapenem-resistant Enterobacteriaceae clinical isolate 3 assessed as reduction in bacterial growth incubated for 16 to 20 hrs by CLSI-based broth microdilution method; type: functional; settings: time 16-20 hrs; procedure, shortened: as §1
Escherichia coli [4] = assay: Antibiofilm activity against 24 hrs preformed biofilm of Escherichia coli ATCC 25922 assessed as eradication of preformed biofilm incubated for 24 hrs by crystal violet staining assay; type: functional
Cell membrane [5] = assay: Induction of inner membrane permeabilization in Staphylococcus aureus ATCC 29213 at 20 ug/ml measured for 12 mins by propidium iodide staining based fluorescence microscopic analysis; settings: dose 20.0 µg/ml
Procedure, shortened: (§2)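 Mid-log bacteria were washed and resuspended at ~10^8 CFU/mL and preincubated with propidium iodide (10 µM stock) for 30 min (S. aureus) or 40 min (E. coli). Fluorescence (ex 535/em 617 nm) was read on a plate for an 8 min baseline, then every 2 min for 12 min after compound at 20 µg/mL final. Water served as control.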

Cell membrane [6] = assay: Induction of cytoplasmic membrane depolarization in Staphylococcus aureus ATCC 29213 at 20 ug/ml measured for 12 mins by DiSC35 dye-based fluorescence assay; type: subcellular; settings: dose 20.0 µg/ml
Procedure, shortened: (§3)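 Mid-log bacteria were washed and resuspended at ~10^8 CFU/mL: S. aureus in PBS, E. coli in 5 mM HEPES/5 mM glucose/100 mM KCl (1:1:1). Cells were loaded with diSC35 (10 µM stock) for 30 min (S. aureus) or 40 min (E. coli, plus EDTA). Fluorescence (ex 622/em 670 nm) was read for an 8 min baseline, then every 2 min for 12 min after compound at 20 µg/mL final. Water served as control.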

Klebsiella pneumoniae [7] = assay: Antibacterial activity against carbapenem-resistant Klebsiella pneumoniae clinical isolate 4 assessed as reduction in bacterial growth incubated for 16 to 20 hrs by CLSI-based broth microdilution method; type: functional; settings: time 16-20 hrs; procedure, shortened: as §1
Klebsiella pneumoniae [8] = assay: Antibacterial activity against carbapenem-resistant Klebsiella pneumoniae clinical isolate 1 assessed as reduction in bacterial growth incubated for 16 to 20 hrs by CLSI-based broth microdilution method; type: functional; settings: time 16-20 hrs; procedure, shortened: as §1
Enterobacteriaceae [9] = assay: Antibacterial activity against NDM1 producing carbapenem-resistant Enterobacteriaceae clinical isolate 2 assessed as reduction in bacterial growth incubated for 16 to 20 hrs by CLSI-based broth microdilution method; type: functional; settings: time 16-20 hrs; procedure, shortened: as §1
Staphylococcus aureus [10] = assay: Antibiofilm activity against 24 hrs preformed biofilm of Staphylococcus aureus ATCC 29213 assessed as eradication of preformed biofilm incubated for 24 hrs by crystal violet staining assay; type: functional
[11] = Hemolytic activity in sheep RBC incubated for 1 hr; type: ADME, cell-based, Ovis aries, Erythrocyte; settings: sheep red blood cells (erythrocytes)
Procedure, shortened: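 Sheep RBCs were resuspended at 5% in PBS and mixed 3:1 with serial dilutions (2560 to 5 µg/mL, pre-mixing levels), then incubated 1 h at 37 °C. After centrifugation, supernatant A540 was read. Hemolysis % was calculated as (A−A0)/(Atotal−A0)×100, with untreated RBCs as 0% and 0.1% Triton X-100 as total lysis.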

Enterobacteriaceae [12] = assay: Antibacterial activity against NDM1 producing carbapenem-resistant Enterobacteriaceae clinical isolate 9 assessed as reduction in bacterial growth incubated for 16 to 20 hrs by CLSI-based broth microdilution method; type: functional; settings: time 16-20 hrs; procedure, shortened: as §1
Klebsiella pneumoniae [13] = assay: Antibacterial activity against carbapenem-resistant Klebsiella pneumoniae clinical isolate 7 assessed as reduction in bacterial growth incubated for 16 to 20 hrs by CLSI-based broth microdilution method; type: functional; settings: time 16-20 hrs; procedure, shortened: as §1
Cell membrane [14] = assay: Induction of outer membrane permeabilization in Escherichia coli ATCC 25922 at 20 ug/ml measured for 12 mins by NPN dye based fluorescence assay; settings: dose 20.0 µg/ml
Procedure, shortened: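 Mid-log E. coli in HEPES/glucose/KCl at ~10^8 CFU/mL was preincubated 40 min with N-phenylnaphthylamine (10 µM stock). Fluorescence (ex 350/em 420 nm) was read for an 8 min baseline, then every 2 min for 12 min after compound at 20 µg/mL final. Water served as control.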

Cell membrane [15] = assay: Induction of inner membrane permeabilization in Escherichia coli ATCC 25922 at 20 ug/ml measured for 12 mins by propidium iodide staining based fluorescence microscopic analysis; settings: dose 20.0 µg/ml; procedure, shortened: as §2
Klebsiella pneumoniae [16] = assay: Antibacterial activity against carbapenem-resistant Klebsiella pneumoniae clinical isolate 10 assessed as reduction in bacterial growth incubated for 16 to 20 hrs by CLSI-based broth microdilution method; type: functional; settings: time 16-20 hrs; procedure, shortened: as §1
Enterobacteriaceae [17] = assay: Antibacterial activity against NDM1 producing carbapenem-resistant Enterobacteriaceae clinical isolate 1 assessed as reduction in bacterial growth incubated for 16 to 20 hrs by CLSI-based broth microdilution method; type: functional; settings: time 16-20 hrs; procedure, shortened: as §1
Staphylococcus aureus [18] = assay: Antibiofilm activity against Staphylococcus aureus ATCC 29213 assessed as inhibition of biofilm formation incubated for 24 hrs by crystal violet staining assay; type: functional
Procedure, shortened: (§4)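 Twofold serial dilutions in MHB received 1:1000-diluted exponential-phase bacteria and were incubated 24 h at 37 °C. Wells were rinsed, stained with 0.1% crystal violet for 10 min and dissolved in ethanol, and OD540 was read. MBIC80 was the concentration inhibiting 80% of biofilm formation versus untreated wells, taken from dose-response curves.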

Enterobacteriaceae [19] = assay: Antibacterial activity against NDM1 producing carbapenem-resistant Enterobacteriaceae clinical isolate 10 assessed as reduction in bacterial growth incubated for 16 to 20 hrs by CLSI-based broth microdilution method; type: functional; settings: time 16-20 hrs; procedure, shortened: as §1
Enterobacteriaceae [20] = assay: Antibacterial activity against NDM1 producing carbapenem-resistant Enterobacteriaceae clinical isolate 8 assessed as reduction in bacterial growth incubated for 16 to 20 hrs by CLSI-based broth microdilution method; type: functional; settings: time 16-20 hrs; procedure, shortened: as §1
Klebsiella pneumoniae [21] = assay: Antibacterial activity against carbapenem-resistant Klebsiella pneumoniae clinical isolate 2 assessed as reduction in bacterial growth incubated for 16 to 20 hrs by CLSI-based broth microdilution method; type: functional; settings: time 16-20 hrs; procedure, shortened: as §1
Cell membrane [22] = assay: Induction of cytoplasmic membrane depolarization in Escherichia coli ATCC 25922 at 20 ug/ml measured for 12 mins by DiSC35 dye-based fluorescence assay; type: subcellular; settings: dose 20.0 µg/ml; procedure, shortened: as §3
Klebsiella pneumoniae [23] = assay: Antibacterial activity against carbapenem-resistant Klebsiella pneumoniae clinical isolate 3 assessed as reduction in bacterial growth incubated for 16 to 20 hrs by CLSI-based broth microdilution method; type: functional; settings: time 16-20 hrs; procedure, shortened: as §1
Enterobacteriaceae [24] = assay: Antibacterial activity against NDM1 producing carbapenem-resistant Enterobacteriaceae clinical isolate 7 assessed as reduction in bacterial growth incubated for 16 to 20 hrs by CLSI-based broth microdilution method; type: functional; settings: time 16-20 hrs; procedure, shortened: as §1
Klebsiella pneumoniae [25] = assay: Antibacterial activity against carbapenem-resistant Klebsiella pneumoniae clinical isolate 6 assessed as reduction in bacterial growth incubated for 16 to 20 hrs by CLSI-based broth microdilution method; type: functional; settings: time 16-20 hrs; procedure, shortened: as §1
Escherichia coli [26] = assay: Antibiofilm activity against Escherichia coli ATCC 25922 assessed as inhibition of biofilm formation incubated for 24 hrs by crystal violet staining assay; type: functional; procedure, shortened: as §4
Klebsiella pneumoniae [27] = assay: Antibacterial activity against carbapenem-resistant Klebsiella pneumoniae clinical isolate 9 assessed as reduction in bacterial growth incubated for 16 to 20 hrs by CLSI-based broth microdilution method; type: functional; settings: time 16-20 hrs; procedure, shortened: as §1
Salmonella enterica = assay: Antibacterial activity against Salmonella enterica ATCC 8387 assessed as reduction in bacterial growth incubated for 16 to 20 hrs by CLSI-based broth microdilution method; type: functional; settings: time 16-20 hrs
Procedure, shortened: (§5)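 Broth microdilution following CLSI, in cation-adjusted Mueller-Hinton broth. Inoculum from a 4-6 h culture (~10^8 CFU/mL), diluted to ~10^6 CFU/mL. Water stocks were serially diluted in MHB (256 to 0.5 µg/mL) and mixed 1:1 with the inoculum. Plates ran 16-20 h at 37 °C. MIC was read visually. Each concentration was tested in duplicate, and the experiment was repeated at least twice.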

Enterobacteriaceae [28] = assay: Antibacterial activity against NDM1 producing carbapenem-resistant Enterobacteriaceae clinical isolate 4 assessed as reduction in bacterial growth incubated for 16 to 20 hrs by CLSI-based broth microdilution method; type: functional; settings: time 16-20 hrs; procedure, shortened: as §1
Escherichia coli [29] = assay: Antibacterial activity against Escherichia coli ATCC 25922 assessed as reduction in bacterial growth incubated 16 to 20 hrs by CLSI-based broth microdilution method; type: functional; settings: time 16-20 hrs; procedure, shortened: as §5
Enterobacteriaceae [30] = assay: Antibacterial activity against NDM1 producing carbapenem-resistant Enterobacteriaceae clinical isolate 6 assessed as reduction in bacterial growth incubated for 16 to 20 hrs by CLSI-based broth microdilution method; type: functional; settings: time 16-20 hrs; procedure, shortened: as §1
Klebsiella pneumoniae [31] = assay: Antibacterial activity against carbapenem-resistant Klebsiella pneumoniae clinical isolate 8 assessed as reduction in bacterial growth incubated for 16 to 20 hrs by CLSI-based broth microdilution method; type: functional; settings: time 16-20 hrs; procedure, shortened: as §1
Escherichia coli [32] = assay: Resistance ratio of compound MIC for Escherichia coli ATCC 25922 after 20 passages to compound MIC for Escherichia coli ATCC 25922 after 16 to 20 hrs by CLSI-based broth microdilution method; type: functional
Procedure, shortened: (§6)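 Serial passaging: after each 24 h MIC assay, cells grown at 1/2 MIC were transferred and the MIC assayed again, for 20 passages. Done with S. aureus, E. coli and MRSA. MIC plotted against days of passage. Experiment repeated twice.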

Staphylococcus aureus [33] = assay: Antibacterial activity against Staphylococcus aureus ATCC 29213 assessed as reduction in bacterial growth incubated for 16 to 20 hrs by CLSI-based broth microdilution method; type: functional; settings: time 16-20 hrs; procedure, shortened: as §5
Staphylococcus aureus [34] = assay: Resistance ratio of compound MIC for Staphylococcus aureus ATCC 29213 after 20 passages to compound MIC for Staphylococcus aureus ATCC 29213 after 16 to 20 hrs by CLSI-based broth microdilution method; type: functional; procedure, shortened: as §6

CC(=O)NC[C@H]1CN(c2ccc(N3CCOCC3)c(F)c2)C(=O)O1 [LINEZOLID]
MIC (Klebsiella pneumoniae [1]): > 64 µg/mL | MIC (Enterobacteriaceae [2]): > 64 µg/mL | MIC (Enterobacteriaceae [3]): > 64 µg/mL | MBEC (Escherichia coli [4]): >128 µg/mL | MBEC80 (Escherichia coli [4]): >128 µg/mL | MBEC90 (Escherichia coli [4]): >128 µg/mL | Activity (Cell membrane [5]): inactive | Activity (Cell membrane [6]): inactive | MIC (Klebsiella pneumoniae [7]): > 64 µg/mL | MIC (Klebsiella pneumoniae [8]): > 64 µg/mL | MIC (Enterobacteriaceae [9]): > 64 µg/mL | MBEC (Staphylococcus aureus [10]): >128 µg/mL | MBEC80 (Staphylococcus aureus [10]): >128 µg/mL | MBEC90 (Staphylococcus aureus [10]): >128 µg/mL | HC50 at 1 h [11]: 550 µg/mL | MIC (Enterobacteriaceae [12]): > 64 µg/mL | MIC (Klebsiella pneumoniae [13]): > 64 µg/mL | Activity (Cell membrane [14]): inactive | Activity (Cell membrane [15]): inactive | MIC (Klebsiella pneumoniae [16]): > 64 µg/mL | MIC (Enterobacteriaceae [17]): > 64 µg/mL | MBIC80 (Staphylococcus aureus [18]): 26.8 µg/mL | MBIC90 (Staphylococcus aureus [18]): 36.1 µg/mL | MIC (Enterobacteriaceae [19]): > 64 µg/mL | MIC (Enterobacteriaceae [20]): > 64 µg/mL | MIC (Klebsiella pneumoniae [21]): > 64 µg/mL | Activity (Cell membrane [22]): inactive | MIC (Klebsiella pneumoniae [23]): > 64 µg/mL | MIC (Enterobacteriaceae [24]): > 64 µg/mL | MIC (Klebsiella pneumoniae [25]): > 64 µg/mL | MBIC80 (Escherichia coli [26]): >128 µg/mL | MBIC90 (Escherichia coli [26]): >128 µg/mL | MIC (Klebsiella pneumoniae [27]): > 64 µg/mL | MIC (Salmonella enterica): > 64 µg/mL | MIC (Enterobacteriaceae [28]): > 64 µg/mL | MIC (Escherichia coli [29]): > 64 µg/mL | MIC (Enterobacteriaceae [30]): > 64 µg/mL | MIC (Klebsiella pneumoniae [31]): > 64 µg/mL

COLISTIN
Ratio (Escherichia coli [32]): 32 | MIC (Escherichia coli [29]): 0.5 µg/mL

CCn1cc(C(=O)O)c(=O)c2cc(F)c(N3CCNCC3)cc21 [NORFLOXACIN]
MIC (Staphylococcus aureus [33]): 1 µg/mL (≈ 3.13 µM) | Ratio (Staphylococcus aureus [34]): 256
